The source made the active and inactive calls. No cut-off for these calls is given here.
What was measured:
[1] = system: Mus musculus; experiment: Antiulcerative activity in DSS-induced C57BL/6J mouse model of acute ulcerative colitis assessed as body weight loss at 200 mg/kg, po measured over 7 days (reference value: 18%); format: functional
[2] = system: Mus musculus; experiment: Antiulcerative activity in DSS-induced C57BL/6J mouse model of acute ulcerative colitis assessed as improvement in colon lesion at 200 mg/kg, po measured over 7 days by microscopic analysis; format: functional, organism-based
Method in brief: (§1)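 At the end of the 7-day DSS acute UC trial in C57bl/6j mice (oral 200 mg/kg; SASP 300 mg/kg; normal and model groups), colon tissue was examined microscopically after HE staining at ×200 for histopathological change.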

[3] = Cytotoxicity against rat IEC-6 cells assessed as survival at 10 uM by MTT assay; format: cell-based; conditions: read-out: Survival
[4] = biological target: T1, X-box-binding protein 1 (Rattus norvegicus) (UniProt Q9R1S4); experiment: Activation of XBP1 in rat IEC-6 cells assessed as transcriptional activity at 10 uM measured after 48 hrs by dual luciferase reporter gene assay relative to con 2; format: cell-based
T1 sequence (whole entry): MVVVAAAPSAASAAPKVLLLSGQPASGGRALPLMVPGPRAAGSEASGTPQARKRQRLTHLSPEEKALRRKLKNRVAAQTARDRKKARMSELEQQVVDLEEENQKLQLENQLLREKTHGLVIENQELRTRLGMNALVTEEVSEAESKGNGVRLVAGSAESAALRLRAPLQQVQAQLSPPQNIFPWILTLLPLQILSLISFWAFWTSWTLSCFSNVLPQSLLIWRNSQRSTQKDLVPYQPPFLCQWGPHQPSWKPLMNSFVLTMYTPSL
Method in brief: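 XBP1 transcriptional activity read by dual luciferase reporter in growth-phase IEC-6 cells (5 × 10⁴ cells/well). Cells had 4 h plasmid transfection at 37 °C, 5% CO₂, then were coincubated 48 h with compound at 10 μM. Con 1 served as background contrast and con 2 as the pGL3-basic vector control.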

[5] = system: Mus musculus; experiment: Antiulcerative activity in DSS-induced C57BL/6J mouse model of acute ulcerative colitis assessed as inhibition of disease activity index at 200 mg/kg, po measured over 7 days relative to control; format: functional; conditions: 168 h
Method in brief: (§2)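 Disease activity index (DAI) was scored in DSS-induced acute UC C57bl/6j mice (n = 8/group) given oral compound at 200 mg/kg or SASP at 300 mg/kg over 7 days. Inhibition ratio (IR %) is reported relative to the DSS model group.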

[6] = system: Mus musculus; experiment: Antiulcerative activity in DSS-induced C57BL/6J mouse model of acute ulcerative colitis assessed as colon contracture at 200 mg/kg, po measured over 7 days (reference value: 37 %); format: functional
Method in brief: (§3)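 Acute DSS colitis in C57bl/6j mice (n = 8/group), oral dosing (200 mg/kg test, SASP 300 mg/kg), 7-day trial with normal and DSS model groups. Colon length was measured at the end of the trial, and contracture was given as percentage shortening versus normal controls.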

[7] = biological target: T2, X-box-binding protein 1 (Rattus norvegicus, UniProt Q9R1S4); experiment: Activation of XBP1 in rat IEC-6 cells assessed as transcriptional activity measured after 48 hrs by dual luciferase reporter gene assay; format: cell-based
T2 sequence (Q9R1S4 whole entry): T1 sequence (whole entry)
Method in brief: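 Dose–effect version of the IEC-6 XBP1 dual luciferase reporter assay. Cells (5 × 10⁴/well) had 4 h plasmid transfection at 37 °C, 5% CO₂, then 48 h coincubation with compound; EC₅₀ was taken from the dose–effect relationship.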

[8] = system: Mus musculus; experiment: Antiulcerative activity in DSS-induced C57BL/6J mouse model of acute ulcerative colitis assessed as colon macroscopic damage index at 200 mg/kg, po measured over 7 days (reference value: 4.63 +/- 0.52); format: functional
[9] = system: Mus musculus; experiment: Antiulcerative activity in DSS-induced C57BL/6J mouse model of acute ulcerative colitis assessed as regular arrangement of IEC cells at 200 mg/kg, po measured over 7 days by microscopic analysis; format: functional, organism-based; method in brief: as §1
[10] = system: Mus musculus; experiment: Antiulcerative activity in DSS-induced C57BL/6J mouse model of acute ulcerative colitis assessed as colon macroscopic damage index at 300 mg/kg, po measured over 7 days (reference value: 4.63 +/- 0.52); format: functional
[11] = system: Mus musculus; experiment: Antiulcerative activity in DSS-induced C57BL/6J mouse model of acute ulcerative colitis assessed as inhibition of disease activity index at 300 mg/kg, po measured over 7 days relative to control; format: functional; conditions: 168 h; method in brief: as §2
[12] = system: Mus musculus; experiment: Antiulcerative activity in DSS-induced C57BL/6J mouse model of acute ulcerative colitis assessed as colon contracture at 300 mg/kg, po measured over 7 days (reference value: 37 %); format: functional; method in brief: as §3
[13] = system: Mus musculus; experiment: Antiulcerative activity in DSS-induced C57BL/6J mouse model of acute ulcerative colitis assessed as body weight loss at 300 mg/kg, po measured over 7 days (reference value: 18%); format: functional
[14] = system: Mus musculus; experiment: Antiulcerative activity in DSS-induced C57BL/6J mouse model of acute ulcerative colitis assessed as partial disappearance of inflammatory edema at 300 mg/kg, po measured over 7 days by microscopic analysis

| SMILES | viability at 10 µM [3] | fold change (FC) [4] | EC50 ([7]; read-out: EC50) | also measured |
| --- | --- | --- | --- | --- |
| CCCCC(=O)/N=c1\c2c3c(ccc2cc2n1CCc1cc4c(cc1-2)OCO4)OCO3 | 79 to 103% | > 1.07 | 0.0325 µM | Activity [1]: 10%; Activity [2]: Active; inhibition in vivo at 200 mg/kg [5]: 33%; Activity [6]: 15%; Activity [8]: 2.63 |
| c1ccc(/N=c2/c3c4c(ccc3cc3n2CCc2cc5c(cc2-3)OCO5)OCO4)cc1 | 79 to 103% | > 1.07 | 0.113 µM | – |
| CCCCCCCC(=O)/N=c1\c2c3c(ccc2cc2n1CCc1cc4c(cc1-2)OCO4)OCO3 | 79 to 103% | – | – | Ratio [4]: 0.78 to 107; EC50 [7]: Not Active |
| CCCCCCC(=O)/N=c1\c2c3c(ccc2cc2n1CCc1cc4c(cc1-2)OCO4)OCO3 | 79 to 103% | – | – | Ratio [4]: 0.78 to 107; EC50 [7]: Not Active |
| Clc1ccc(/N=c2/c3c4c(ccc3cc3n2CCc2cc5c(cc2-3)OCO5)OCO4)cc1 | 79 to 103% | > 1.07 | 0.174 µM | – |
| Cc1ccc(/N=c2/c3c4c(ccc3cc3n2CCc2cc5c(cc2-3)OCO5)OCO4)cc1 | 79 to 103% | > 1.07 | 0.0132 µM | Activity [1]: 11%; inhibition in vivo at 200 mg/kg [5]: 27%; Activity [6]: 9%; Activity [8]: 2.63; Activity [9]: Active |
| Fc1ccc(/N=c2/c3c4c(ccc3cc3n2CCc2cc5c(cc2-3)OCO5)OCO4)cc1 | 79 to 103% | > 1.07 | 0.346 µM | – |
| CCC(=O)/N=c1\c2c3c(ccc2cc2n1CCc1cc4c(cc1-2)OCO4)OCO3 | 79 to 103% | > 1.07 | 0.289 µM | – |
| CC(=O)/N=c1\c2c3c(ccc2cc2n1CCc1cc4c(cc1-2)OCO4)OCO3 | 79 to 103% | > 1.07 | 0.283 µM | – |
| Brc1ccc(/N=c2/c3c4c(ccc3cc3n2CCc2cc5c(cc2-3)OCO5)OCO4)cc1 | 79 to 103% | > 1.07 | 0.0489 µM | – |
| O=C(O)C1=C/C(=N\Nc2ccc(S(=O)(=O)Nc3ccccn3)cc2)C=CC1=O | – | – | – | Activity [10]: 3.17; inhibition in vivo at 300 mg/kg [11]: 18%; Activity [12]: 24%; Activity [13]: 9%; Activity [14]: Active |
| O=c1c2c3c(ccc2cc2n1CCc1cc4c(cc1-2)OCO4)OCO3 | – | > 1.07 | 0.0798 µM | – |
| COc1ccc(/N=c2/c3c4c(ccc3cc3n2CCc2cc5c(cc2-3)OCO5)OCO4)cc1 | 79 to 103% | – | 0.184 µM | Ratio [4]: 0.78 to 107 |
| [Cl-].c1c2c(cc3c1OCO3)-c1cc3ccc4c(c3c[n+]1CC2)OCO4 [COPTISINE CHLORIDE] | 79 to 103% | – | – | Ratio [4]: 0.78 to 107; EC50 [7]: Not Active |
| CCCC(=O)/N=c1\c2c3c(ccc2cc2n1CCc1cc4c(cc1-2)OCO4)OCO3 | 79 to 103% | > 1.07 | 0.119 µM | – |
| N=c1c2c3c(ccc2cc2n1CCc1cc4c(cc1-2)OCO4)OCO3 | 79 to 103% | – | – | Ratio [4]: 0.78 to 107; EC50 [7]: Not Active |
| CCCCCC(=O)/N=c1\c2c3c(ccc2cc2n1CCc1cc4c(cc1-2)OCO4)OCO3 | 79 to 103% | > 1.07 | 0.0708 µM | – |
